# Test results taken from ChEMBL document CHEMBL1212777, “Novel VIM metallo-beta-lactamase variant from clinical isolates of Enterobacteriaceae from Algeria” (2010).
# Assays:
# [1] = system: Escherichia coli BL21(DE3); test: Hydrolytic activity of Escherichia coli BL21 DE3 beta-lactamase VIM-19 by microacidimetric method
# Method in brief: (§1)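 Enzyme overexpressed from modified pET9a in E. coli BL21(DE3), released by sonication, and purified on Q Sepharose (20 mM Tris-HCl pH 7.4, 0–500 mM NaCl gradient) then Superose 12. Protein measured by Bio-Rad assay against a BSA standard.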
# [2] = system: Escherichia coli BL21(DE3); test: Ratio of Kcat to Km for Escherichia coli BL21 DE3 beta-lactamase VIM-19 by microacidimetric method; method in brief: as §1
# [3] = system: CC(=O)OCC1=C(C(=O)O)N2C(=O)[C@@H](NC(=O)Cc3cccs3)[C@H]2SC1; test: (§2) Ratio of Kcat to Km for beta-lactamase VIM-1 in Escherichia coli DH5alpha expressing pBCLL/39H by microacidimetric method
# [4] = system: CO/N=C(\C(=O)N[C@@H]1C(=O)N2C(C(=O)O)=C(COC(N)=O)CS[C@H]12)c1ccco1; test: as §2
# [5] = system: CO/N=C(\C(=O)N[C@@H]1C(=O)N2C(C(=O)O)=C(COC(C)=O)CS[C@H]12)c1csc(N)n1; test: as §2
# [6] = system: CO[C@@]1(NC(=O)Cc2cccs2)C(=O)N2C(C(=O)O)=C(COC(N)=O)CS[C@@H]21; test: as §2
# [7] = system: CCN1CCN(C(=O)N[C@@H](C(=O)N[C@@H]2C(=O)N3[C@@H]2SC(C)(C)[C@@H]3C(=O)O)c2ccccc2)C(=O)C1=O; test: as §2
# [8] = system: CC1(C)S[C@@H]2[C@H](NC(=O)Cc3ccccc3)C(=O)N2[C@H]1C(=O)O; test: as §2
# [9] = system: CC(C)(O/N=C(\C(=O)N[C@@H]1C(=O)N2C(C(=O)[O-])=C(C[n+]3ccccc3)CS[C@H]12)c1csc(N)n1)C(=O)O; test: as §2
# [10] = system: C[C@@H](O)[C@H]1C(=O)N2C(C(=O)O)=C(S[C@@H]3CN[C@H](C(=O)N(C)C)C3)[C@H](C)[C@H]12; test: as §2
# [11] = system: CC(=O)OCC1=C(C(=O)O)N2C(=O)[C@@H](NC(=O)Cc3cccs3)[C@H]2SC1; test: (§3) Hydrolytic activity of beta-lactamase VIM-1 in Escherichia coli DH5alpha expressing pBCLL/39H by microacidimetric method
# [12] = system: CO/N=C(\C(=O)N[C@@H]1C(=O)N2C(C(=O)O)=C(COC(N)=O)CS[C@H]12)c1ccco1; test: as §3
# [13] = system: CO/N=C(\C(=O)N[C@@H]1C(=O)N2C(C(=O)O)=C(COC(C)=O)CS[C@H]12)c1csc(N)n1; test: as §3
# [14] = system: CO[C@@]1(NC(=O)Cc2cccs2)C(=O)N2C(C(=O)O)=C(COC(N)=O)CS[C@@H]21; test: as §3
# [15] = system: CCN1CCN(C(=O)N[C@@H](C(=O)N[C@@H]2C(=O)N3[C@@H]2SC(C)(C)[C@@H]3C(=O)O)c2ccccc2)C(=O)C1=O; test: as §3
# [16] = system: CC1(C)S[C@@H]2[C@H](NC(=O)Cc3ccccc3)C(=O)N2[C@H]1C(=O)O; test: as §3
# [17] = system: CC(=O)OCC1=C(C(=O)O)N2C(=O)[C@@H](NC(=O)Cc3cccs3)[C@H]2SC1; test: (§4) Hydrolytic activity of Escherichia coli DH10B beta-lactamase VIM-2 by microacidimetric method; conditions: Escherichia coli str. K-12 substr. DH10B
# [18] = system: CO/N=C(\C(=O)N[C@@H]1C(=O)N2C(C(=O)O)=C(COC(N)=O)CS[C@H]12)c1ccco1; test: as §4; conditions: Escherichia coli str. K-12 substr. DH10B
# [19] = system: CO/N=C(\C(=O)N[C@@H]1C(=O)N2C(C(=O)[O-])=C(C[N+]3(C)CCCC3)CS[C@H]12)c1csc(N)n1; test: as §4; conditions: Escherichia coli str. K-12 substr. DH10B
# [20] = system: C[C@H]1[C@H](NC(=O)/C(=N\OC(C)(C)C(=O)O)c2csc(N)n2)C(=O)N1S(=O)(=O)O; test: as §4; conditions: Escherichia coli str. K-12 substr. DH10B
# [21] = system: CO/N=C(\C(=O)N[C@@H]1C(=O)N2C(C(=O)O)=C(COC(C)=O)CS[C@H]12)c1csc(N)n1; test: as §4; conditions: Escherichia coli str. K-12 substr. DH10B
# [22] = system: CO[C@@]1(NC(=O)Cc2cccs2)C(=O)N2C(C(=O)O)=C(COC(N)=O)CS[C@@H]21; test: as §4; conditions: Escherichia coli str. K-12 substr. DH10B
# [23] = system: CCN1CCN(C(=O)N[C@@H](C(=O)N[C@@H]2C(=O)N3[C@@H]2SC(C)(C)[C@@H]3C(=O)O)c2ccccc2)C(=O)C1=O; test: as §4; conditions: Escherichia coli str. K-12 substr. DH10B
# [24] = system: C[C@@H](O)[C@H]1C(=O)N2C(C(=O)O)=C(S[C@@H]3CN[C@H](C(=O)Nc4cccc(C(=O)O)c4)C3)[C@H](C)[C@H]12; test: as §4; conditions: Escherichia coli str. K-12 substr. DH10B
# [25] = system: CC1(C)S[C@@H]2[C@H](NC(=O)[C@H](C(=O)O)c3ccsc3)C(=O)N2[C@H]1C(=O)O; test: as §4; conditions: Escherichia coli str. K-12 substr. DH10B
# [26] = system: CC1(C)S[C@@H]2[C@H](NC(=O)[C@H](N)c3ccc(O)cc3)C(=O)N2[C@H]1C(=O)O; test: as §4; conditions: Escherichia coli str. K-12 substr. DH10B
# [27] = system: CC1(C)S[C@@H]2[C@H](NC(=O)Cc3ccccc3)C(=O)N2[C@H]1C(=O)O; test: as §4; conditions: Escherichia coli str. K-12 substr. DH10B
# [28] = system: CC(C)(O/N=C(\C(=O)N[C@@H]1C(=O)N2C(C(=O)[O-])=C(C[n+]3ccccc3)CS[C@H]12)c1csc(N)n1)C(=O)O; test: as §4; conditions: Escherichia coli str. K-12 substr. DH10B
# [29] = system: C[C@@H](O)[C@H]1C(=O)N2C(C(=O)O)=C(S[C@@H]3CN[C@H](C(=O)N(C)C)C3)[C@H](C)[C@H]12; test: as §4; conditions: Escherichia coli str. K-12 substr. DH10B
# [30] = system: C[C@@H](O)[C@H]1C(=O)N2C(C(=O)O)=C(SCCNC=N)C[C@H]12; test: as §4; conditions: Escherichia coli str. K-12 substr. DH10B
# [31] = system: CC(=O)OCC1=C(C(=O)O)N2C(=O)[C@@H](NC(=O)Cc3cccs3)[C@H]2SC1; test: (§5) Ratio of Kcat to Km for Escherichia coli DH10B beta-lactamase VIM-2 by microacidimetric method; conditions: Escherichia coli str. K-12 substr. DH10B
# [32] = system: CO/N=C(\C(=O)N[C@@H]1C(=O)N2C(C(=O)O)=C(COC(N)=O)CS[C@H]12)c1ccco1; test: as §5; conditions: Escherichia coli str. K-12 substr. DH10B
# [33] = system: CO/N=C(\C(=O)N[C@@H]1C(=O)N2C(C(=O)[O-])=C(C[N+]3(C)CCCC3)CS[C@H]12)c1csc(N)n1; test: as §5; conditions: Escherichia coli str. K-12 substr. DH10B
# [34] = system: CO/N=C(\C(=O)N[C@@H]1C(=O)N2C(C(=O)O)=C(COC(C)=O)CS[C@H]12)c1csc(N)n1; test: as §5; conditions: Escherichia coli str. K-12 substr. DH10B
# [35] = system: CO[C@@]1(NC(=O)Cc2cccs2)C(=O)N2C(C(=O)O)=C(COC(N)=O)CS[C@@H]21; test: as §5; conditions: Escherichia coli str. K-12 substr. DH10B
# [36] = system: CCN1CCN(C(=O)N[C@@H](C(=O)N[C@@H]2C(=O)N3[C@@H]2SC(C)(C)[C@@H]3C(=O)O)c2ccccc2)C(=O)C1=O; test: as §5; conditions: Escherichia coli str. K-12 substr. DH10B
# [37] = system: C[C@@H](O)[C@H]1C(=O)N2C(C(=O)O)=C(S[C@@H]3CN[C@H](C(=O)Nc4cccc(C(=O)O)c4)C3)[C@H](C)[C@H]12; test: as §5; conditions: Escherichia coli str. K-12 substr. DH10B
# [38] = system: CC1(C)S[C@@H]2[C@H](NC(=O)[C@H](C(=O)O)c3ccsc3)C(=O)N2[C@H]1C(=O)O; test: as §5; conditions: Escherichia coli str. K-12 substr. DH10B
# [39] = system: CC1(C)S[C@@H]2[C@H](NC(=O)[C@H](N)c3ccc(O)cc3)C(=O)N2[C@H]1C(=O)O; test: as §5; conditions: Escherichia coli str. K-12 substr. DH10B
# [40] = system: CC1(C)S[C@@H]2[C@H](NC(=O)Cc3ccccc3)C(=O)N2[C@H]1C(=O)O; test: as §5; conditions: Escherichia coli str. K-12 substr. DH10B
# [41] = system: CC(C)(O/N=C(\C(=O)N[C@@H]1C(=O)N2C(C(=O)[O-])=C(C[n+]3ccccc3)CS[C@H]12)c1csc(N)n1)C(=O)O; test: as §5; conditions: Escherichia coli str. K-12 substr. DH10B
# [42] = system: C[C@@H](O)[C@H]1C(=O)N2C(C(=O)O)=C(S[C@@H]3CN[C@H](C(=O)N(C)C)C3)[C@H](C)[C@H]12; test: as §5; conditions: Escherichia coli str. K-12 substr. DH10B
# [43] = system: C[C@@H](O)[C@H]1C(=O)N2C(C(=O)O)=C(SCCNC=N)C[C@H]12; test: as §5; conditions: Escherichia coli str. K-12 substr. DH10B
compound,measurement,setting,value
CC(=O)OCC1=C(C(=O)O)N2C(=O)[C@@H](NC(=O)Cc3cccs3)[C@H]2SC1,kcat,[1],21.2 s⁻¹
same,kcat/Km,[2],1.4e+06 M⁻¹ s⁻¹
CC(C)(O/N=C(\C(=O)N[C@@H]1C(=O)N2C(C(=O)[O-])=C(C[n+]3ccccc3)CS[C@H]12)c1csc(N)n1)C(=O)O,kcat,[1],6.3 s⁻¹
same,kcat/Km,[2],70000 M⁻¹ s⁻¹
CC1(C)S[C@@H]2[C@H](NC(=O)Cc3ccccc3)C(=O)N2[C@H]1C(=O)O,kcat,[1],206 s⁻¹
same,kcat/Km,[2],3.6e+06 M⁻¹ s⁻¹
CC1(C)S[C@@H]2[C@H](NC(=O)[C@H](C(=O)O)c3ccsc3)C(=O)N2[C@H]1C(=O)O,kcat,[1],45.8 s⁻¹
same,kcat/Km,[2],700000 M⁻¹ s⁻¹
CC1(C)S[C@@H]2[C@H](NC(=O)[C@H](N)c3ccc(O)cc3)C(=O)N2[C@H]1C(=O)O,kcat,[1],112 s⁻¹
same,kcat/Km,[2],3.3e+06 M⁻¹ s⁻¹
CCN1CCN(C(=O)N[C@@H](C(=O)N[C@@H]2C(=O)N3[C@@H]2SC(C)(C)[C@@H]3C(=O)O)c2ccccc2)C(=O)C1=O,kcat,[1],160 s⁻¹
same,kcat/Km,[2],4.3e+06 M⁻¹ s⁻¹
CO/N=C(\C(=O)N[C@@H]1C(=O)N2C(C(=O)O)=C(COC(C)=O)CS[C@H]12)c1csc(N)n1,kcat,[1],34.3 s⁻¹
same,kcat/Km,[2],950000 M⁻¹ s⁻¹
CO/N=C(\C(=O)N[C@@H]1C(=O)N2C(C(=O)O)=C(COC(N)=O)CS[C@H]12)c1ccco1,kcat,[1],5.3 s⁻¹
same,kcat/Km,[2],400000 M⁻¹ s⁻¹
CO/N=C(\C(=O)N[C@@H]1C(=O)N2C(C(=O)[O-])=C(C[N+]3(C)CCCC3)CS[C@H]12)c1csc(N)n1,kcat,[1],12.5 s⁻¹
same,kcat/Km,[2],230000 M⁻¹ s⁻¹
CO[C@@]1(NC(=O)Cc2cccs2)C(=O)N2C(C(=O)O)=C(COC(N)=O)CS[C@@H]21,kcat,[1],4 s⁻¹
same,kcat/Km,[2],80000 M⁻¹ s⁻¹
C[C@@H](O)[C@H]1C(=O)N2C(C(=O)O)=C(SCCNC=N)C[C@H]12,kcat,[1],8.2 s⁻¹
same,kcat/Km,[2],370000 M⁻¹ s⁻¹
C[C@@H](O)[C@H]1C(=O)N2C(C(=O)O)=C(S[C@@H]3CN[C@H](C(=O)N(C)C)C3)[C@H](C)[C@H]12,kcat,[1],1.3 s⁻¹
same,kcat/Km,[2],140000 M⁻¹ s⁻¹
C[C@@H](O)[C@H]1C(=O)N2C(C(=O)O)=C(S[C@@H]3CN[C@H](C(=O)Nc4cccc(C(=O)O)c4)C3)[C@H](C)[C@H]12,kcat,[1],0.6 s⁻¹
same,kcat/Km,[2],30000 M⁻¹ s⁻¹
C[C@H]1[C@H](NC(=O)/C(=N\OC(C)(C)C(=O)O)c2csc(N)n2)C(=O)N1S(=O)(=O)O,kcat,[1],< 0.1 s⁻¹
BlaVIM-1 (Escherichia coli) (from UniProt Q8GDC1),kcat/Km,[3],5.3e+06 M⁻¹ s⁻¹
same,kcat/Km,[4],7.7e+06 M⁻¹ s⁻¹
same,kcat/Km,[5],680000 M⁻¹ s⁻¹
same,kcat/Km,[6],200000 M⁻¹ s⁻¹
same,kcat/Km,[7],530000 M⁻¹ s⁻¹
same,kcat/Km,[8],34000 M⁻¹ s⁻¹
same,kcat/Km,[9],76000 M⁻¹ s⁻¹
same,kcat/Km,[10],270000 M⁻¹ s⁻¹
same,kcat,[11],281 s⁻¹
same,kcat,[12],324 s⁻¹
same,kcat,[13],169 s⁻¹
same,kcat,[14],26 s⁻¹
same,kcat,[15],1860 s⁻¹
same,kcat,[16],29 s⁻¹
Metallo-beta-lactamase (Escherichia coli) (from UniProt Q5U7L7),kcat,[17],56.2 s⁻¹
same,kcat,[18],12.1 s⁻¹
same,kcat,[19],4.7 s⁻¹
same,kcat,[20],< 0.5 s⁻¹
same,kcat,[21],27.5 s⁻¹
same,kcat,[22],2.8 s⁻¹
same,kcat,[23],32.7 s⁻¹
same,kcat,[24],0.2 s⁻¹
same,kcat,[25],31.7 s⁻¹
same,kcat,[26],29.7 s⁻¹
same,kcat,[27],55.8 s⁻¹
same,kcat,[28],88.7 s⁻¹
same,kcat,[29],1.4 s⁻¹
same,kcat,[30],9.9 s⁻¹
same,kcat/Km,[31],1.28e+06 M⁻¹ s⁻¹
same,kcat/Km,[32],550000 M⁻¹ s⁻¹
same,kcat/Km,[33],30000 M⁻¹ s⁻¹
same,kcat/Km,[34],860000 M⁻¹ s⁻¹
same,kcat/Km,[35],120000 M⁻¹ s⁻¹
same,kcat/Km,[36],450000 M⁻¹ s⁻¹
same,kcat/Km,[37],22000 M⁻¹ s⁻¹
same,kcat/Km,[38],690000 M⁻¹ s⁻¹
same,kcat/Km,[39],550000 M⁻¹ s⁻¹
same,kcat/Km,[40],1.14e+06 M⁻¹ s⁻¹
same,kcat/Km,[41],900000 M⁻¹ s⁻¹
same,kcat/Km,[42],280000 M⁻¹ s⁻¹
same,kcat/Km,[43],990000 M⁻¹ s⁻¹
